Type in all cases: functional
Assay [1] deals with Mus musculus. Put plainly: Percent increase in life span against P-388 leukemia in mice was determined at a dose of 300 mg/kg. The following applies: P388. The procedure, abridged: (§1)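 Male B6D2F1J mice, 5 per dose group, received 10⁶ P-388 cells ip on day 0. Dosing was ip qd × 4 on days 1-4 in sterile saline, or 10% Tween 80 for the butyl thioether. Median survival times of treated (T) and untreated control (C, 10-17 mice) groups were compared: %ILS = [(T/C) − 1]100. Weights taken on days 1 and 7.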

Assay [2] concerns Mus musculus. Briefly: Antitumor activity was determined for survival range of mice against P-388 leukemia in mice at a dose of 150 mg/kg. The procedure, abridged:
(§2)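 Male B6D2F1J mice implanted ip with 10⁶ P-388 cells on day 0; test agents given ip on days 1–4 (qd × 4) in sterile saline, or in 10% Tween 80 for the lipophilic thioether. Groups of 5 treated mice, with 10–17 untreated controls per experiment. Mice weighed on days 1 and 7 to give the 7-day weight change in g and %. Survival recorded in days as median and range.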

Assay [3] relates to Mus musculus. Put plainly: Antitumor activity was determined for 7-day average percent weight change against P-388 leukemia in mice at a dose of 300 mg/kg. The procedure, abridged:
(§3)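 Male B6D2F1J mice given 10⁶ P-388 cells ip on day 0, then treated ip once daily on days 1-4 (qd × 4), 5 mice per dose group. Compounds dosed in sterile saline, except one lipophilic thioether given in 10% Tween 80. Mice weighed on days 1 and 7; mean weight per mouse on day 1 and 7-day weight change reported in g and as percent.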

In assay [4] the test system is Mus musculus. Put plainly: Percent increase in life span against P-388 leukemia in mice was determined at a dose of 150 mg/kg. The following applies: P388. In outline: as §1
Assay [5] concerns Mus musculus. Briefly: Antitumor activity was determined for median survival of mice against P-388 leukemia in mice at a dose of 600 mg/kg. The procedure, abridged:
as §2

In assay [6] the test system is Mus musculus. Put plainly: Antitumor activity was determined for median survival of mice against P-388 leukemia in mice at a dose of 300 mg/kg. The procedure, abridged: as §2
Assay [7] has as its system Mus musculus. Briefly: Percent increase in life span against P-388 leukemia in mice was determined at a dose of 75 mg/kg. Particulars: P388. In outline:
as §1

Assay [8] deals with Mus musculus. Put plainly: Antitumor activity was determined for average weight on day 1 against P-388 leukemia in mice at a dose of 75 mg/kg. The procedure, abridged:
(§4)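 Male B6D2F1J mice, groups of 5, inoculated ip with 10⁶ P-388 cells on day 0. Drug given ip on days 1-4 (qd × 4) in sterile saline, or in 10% Tween 80 for the poorly water-soluble thioether. Average weight per mouse recorded on day 1, with reweighing on day 7 for percent weight change. Untreated control groups had 10-17 animals per experiment.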

Assay [9] concerns Mus musculus. Put plainly: Antitumor activity was determined for average weight on day 1 against P-388 leukemia in mice at a dose of 300 mg/kg. The procedure, abridged: as §4
The test system of assay [10] is Mus musculus. Briefly: Percent increase in life span against P-388 leukemia in mice was determined at a dose of 600 mg/kg. Particulars: P388. In outline:
as §1

The subject of assay [11] is Mus musculus. Briefly: Antitumor activity was determined for average 7-day weight change against P-388 leukemia in mice at a dose of 75 mg/kg. The procedure, abridged: as §3
In assay [12] the test system is Mus musculus. Briefly: Antitumor activity was determined for average 7-day weight change against P-388 leukemia in mice at a dose of 150 mg/kg. In outline: as §3
Assay [13] deals with Mus musculus. Put plainly: Antitumor activity was determined for median survival of mice against P-388 leukemia in mice at a dose of 150 mg/kg. The procedure, abridged:
as §2

Assay [14] has as its system Mus musculus. Put plainly: Antitumor activity was determined for survival range of mice against P-388 leukemia in mice at a dose of 600 mg/kg. The procedure, abridged:
as §2

The subject of assay [15] is Mus musculus. Briefly: Antitumor activity was determined for survival range of mice against P-388 leukemia in mice at a dose of 300 mg/kg. The procedure, abridged:
as §2

Assay [16] has as its system Mus musculus. Put plainly: Antitumor activity was determined for 7-day average percent weight change against P-388 leukemia in mice at a dose of 75 mg/kg. In outline:
as §3

The subject of assay [17] is Mus musculus. Put plainly: Antitumor activity was determined for 7-day average percent weight change against P-388 leukemia in mice at a dose of 150 mg/kg. The procedure, abridged:
as §3

Assay [18] deals with Mus musculus. Put plainly: Antitumor activity was determined for median survival of mice against P-388 leukemia in mice at a dose of 75 mg/kg. The procedure, abridged: as §2
Assay [19] deals with Mus musculus. Put plainly: Antitumor activity was determined for survival range of mice against P-388 leukemia in mice at a dose of 75 mg/kg. The procedure, abridged: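 Male B6D2F1J mice, 5 per dose group, implanted ip with 10⁶ P-388 leukemia cells on day 0. Drug given ip daily on days 1-4 (qd × 4) in sterile saline, or in 10% Tween 80 for the butyl thioether. Survival range recorded in days. Untreated control groups had 10-17 animals per experiment. Mice weighed on days 1 and 7.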

Assay [20] deals with Mus musculus. Put plainly: Antitumor activity was determined for average weight on day 1 against P-388 leukemia in mice at a dose of 150 mg/kg. The procedure, abridged: as §3
The subject of assay [21] is L1210. Put plainly: Evaluated for cytotoxicity against L1210 mouse leukemia cells. The following applies: read-out: ID50 (the source's name). In outline:
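L1210 murine leukemia cells in Eagle's minimal essential medium with 15% fetal calf serum, streptomycin (100 μg/mL), penicillin (100 units/mL) and 0.05 mM 2-mercaptoethanol. Cells counted by Coulter counter after 48 h exposure. ID50 is the 50% growth-inhibitory dose. Triplicate assays, standard deviation ±10%.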

Assay [22] relates to Mus musculus. Put plainly: Antitumor activity was determined for average 7-day weight change against P-388 leukemia in mice at a dose of 300 mg/kg. In outline:
as §3

Assay [23] has as its system Mus musculus. Put plainly: Antitumor activity was determined for average weight on day 1 against P-388 leukemia in mice at a dose of 600 mg/kg. The procedure, abridged:
as §4

SMILES strings stand for the structures.

Turning to `CCCCSC[C@H]1OC(n2cc(F)c(=O)[nH]c2=O)[C@H](O)[C@@H]1O` (stereo partly drawn), in assay [1], the ILS at 300 mg/kg was -9%. Besides, the Survival range stood at 10 in [2], 3 in [14], 11 in assay [15] and 11 in assay [19]. Besides, the Weight change in assay [3] is reported as -1%; in assay [16], 8%; in assay [17], 5%. Further, in assay [4], the ILS at 150 mg/kg is -9%. For the same molecule, the Survival median in assay [5] is given as 4; in assay [6], 11; in assay [13], 11; in [18] it was 11. Further, the ILS at 75 mg/kg in assay [7] is -9%. Besides, the Average weight in assay [8] was 26.6 g mouse-1; in [9], 28 g mouse-1; in assay [11], 2 g mouse-1; in assay [12], 1.4 g mouse-1; in assay [20], 27.8 g mouse-1; in [22] it was -0.4 g mouse-1. In addition, in [23], the Average weight came to 26.4 g mouse-1. In addition, in assay [10], the ILS at 600 mg/kg was -67%. The IC50 in assay [21] is 270 µM.
